In ChEMBL document CHEMBL1124310, “Antiinflammatory 2,6-di-tert-butyl-4-(2-arylethenyl)phenols” (J Med Chem, 1989) one finds inhibition and inhibition in vivo data, which are given here for 30 compounds.

Assay [1] has as its target T1, Polyunsaturated fatty acid 5-lipoxygenase (Homo sapiens) (UniProt P09917).
T1 sequence (whole entry): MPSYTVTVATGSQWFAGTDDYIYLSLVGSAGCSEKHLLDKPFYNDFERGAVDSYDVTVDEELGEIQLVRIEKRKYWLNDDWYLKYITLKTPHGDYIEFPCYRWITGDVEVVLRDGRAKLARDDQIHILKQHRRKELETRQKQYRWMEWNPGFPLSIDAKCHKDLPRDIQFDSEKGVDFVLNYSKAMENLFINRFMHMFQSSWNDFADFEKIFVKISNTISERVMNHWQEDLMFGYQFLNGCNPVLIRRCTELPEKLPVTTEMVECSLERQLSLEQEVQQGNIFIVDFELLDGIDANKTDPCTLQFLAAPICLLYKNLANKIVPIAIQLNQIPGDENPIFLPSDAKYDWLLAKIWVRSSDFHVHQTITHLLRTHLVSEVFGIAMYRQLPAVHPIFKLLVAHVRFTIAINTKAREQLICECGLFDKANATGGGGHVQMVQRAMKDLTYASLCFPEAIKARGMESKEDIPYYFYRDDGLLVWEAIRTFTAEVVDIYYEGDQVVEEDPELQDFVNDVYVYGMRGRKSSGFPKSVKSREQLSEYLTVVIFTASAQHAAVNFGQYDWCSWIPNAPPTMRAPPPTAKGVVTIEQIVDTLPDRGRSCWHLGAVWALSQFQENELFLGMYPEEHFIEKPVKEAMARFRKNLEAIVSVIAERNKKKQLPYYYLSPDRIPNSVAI
The assay is described as follows: Inhibitory activity against 5-lipoxygenase at 1 uM concentration. In short, it runs like this: (§1)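 Human peripheral blood leukocytes (5 × 10^6/0.5 mL) in pH 7.2 phosphate buffer with 0.6 mM Ca2+ and 1.0 mM Mg2+ incubated with compound for 15 min at 37 °C with shaking. 5-HETE band area measured as % of total radioactivity. Inhibition = (1 − cmd/cntl) × 100; single determination in duplicate; ANOVA, p<0.05.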

The subject of assay [2] is Rattus norvegicus. The assay is described as follows: Inhibitory activity against developing adjuvant-induced arthritis (Dev AA) in rat at 50 mg/kg concentration. The class given is functional.
The target in assay [3] is T1, Polyunsaturated fatty acid 5-lipoxygenase (Homo sapiens). The assay is described as follows: Inhibitory activity against 5-lipoxygenase at 10 uM concentration. In a few lines: as §1
Assay [4] deals with T2, Cyclooxygenase (Homo sapiens, UniProt P35354+P23219). Description: Inhibitory activity against Prostaglandin G/H synthase at 1 uM concentration. Format: protein assay. In a few lines: (§2)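 Human platelets (10^7/0.5 mL) in Ca2+-free pH 7 phosphate buffer incubated with compound for 15 min at 37 °C with shaking. Prostaglandin-thromboxane band areas measured as % of total radioactivity. Inhibition = (1 − cmd/cntl) × 100; single determination run in duplicate; ANOVA, p<0.05.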

Assay [5] concerns the target T2, Cyclooxygenase. The assay is described as follows: Inhibitory activity against Prostaglandin G/H synthase at 10 uM concentration. The class given is protein assay. In a few lines: as §2
The target of assay [6] is T1, Polyunsaturated fatty acid 5-lipoxygenase (Homo sapiens). Description: Inhibitory activity against lipoxygenase (LO) at 10 uM concentration. In a few lines: as §1
Assay [7] shares this target. Description: Inhibitory activity against lipoxygenase (LO) at 1 uM concentration. In a few lines:
as §1

In assay [8] the test system is Rattus norvegicus. Description: Inhibitory activity against developing adjuvant-induced arthritis (Dev AA) in rat at 5 mg/kg concentration. Format: functional.
The test system of assay [9] is Rattus norvegicus. The assay is described as follows: Inhibitory activity against developing adjuvant-induced arthritis (Dev AA) in rat at 25 mg/kg concentration. Format: functional.
For assay [10], the target named is T1, Polyunsaturated fatty acid 5-lipoxygenase (Homo sapiens). The assay is described as follows: Inhibitory activity against lipoxygenase (LO) at 1 uM concentration; % inhibition not statistically different from control. In a few lines:
as §1

The term inhibition denotes the relative decrease from the control value, in per cent. As usually defined, the inhibition in vivo is the change of the read-out against control, counted positive when it falls. As for `CC(C)(C)c1cc(/C=C/C(=O)c2cccs2)cc(C(C)(C)C)c1O`, the inhibition turned out to be 39% in assay [1], 84% in [3], 44% in [4] and 75% in assay [5]. Also, the inhibition in vivo at 50 mg/kg in [2] turned out to be 8%.

`CC(C)(C)c1cc(/C=C/c2ccc(Cl)s2)cc(C(C)(C)C)c1O`: the inhibition in assay [6] was determined as 28%; in [7], 19%. Besides, the inhibition in vivo at 50 mg/kg in assay [2] worked out at 45%.

Take `CC(C)(C)c1cc(/C=C/c2ccsc2)cc(C(C)(C)C)c1O`: the inhibition in [6] came out at 81%; in assay [7], 9%. In addition, the inhibition in vivo at 50 mg/kg in [2] was determined as 62%. In addition, in [8], the inhibition in vivo at 5 mg/kg came to 31%.

As for `CC(C)(C)c1cc(C(=O)/C=C/c2ccsc2)cc(C(C)(C)C)c1O`, the inhibition was determined as 16% in [1], 69% in assay [3], 73% in [4] and 83% in [5]. Moreover, in assay [2], the inhibition in vivo at 50 mg/kg came out at 13%.

Regarding `COc1ccc(/C=C/c2cc(C(C)(C)C)c(O)c(C(C)(C)C)c2)cc1`, the results for the inhibition in assay [6] and in assay [7] were 12% and 18%, respectively. In [2], the inhibition in vivo at 50 mg/kg came to 0%.

Turning to `COc1ccc(/C=C/c2cc(C(C)(C)C)c(O)c(C(C)(C)C)c2)cc1OC`, the values for the inhibition in assay [6] and in assay [7] were 20% and 12%, respectively. In addition, the inhibition in vivo at 50 mg/kg in [2] came to 26%.

In the case of `CC(C)(C)c1cc(/C=C/c2cccnc2)ccc1O`, in [9], the inhibition in vivo at 25 mg/kg was determined as 3%. Further, the inhibition in assay [6] stood at 81%; in assay [7], 29%.

`CC(C)c1cc(/C=C/c2cccs2)cc(C(C)C)c1O`: the inhibition in assay [7] was 82%.

On to `CC(C)(C)c1cc(/C=C/c2ccccc2C(=O)O)cc(C(C)(C)C)c1O`, for which the inhibition in assay [1] was determined as 10%; in assay [4] it was 21%; in assay [5] it was 53%.

`CCOC(=O)/C(=C\c1cc(C(C)(C)C)c(O)c(C(C)(C)C)c1)c1cccnc1`: the inhibition in assay [1] was 23%; in [3], 83%; in [4], 54%; in assay [5], 78%. Moreover, the inhibition in vivo at 50 mg/kg in assay [2] came out at 24%.

Take `CC(C)(C)c1cc(/C=C2\CCOC2=O)cc(C(C)(C)C)c1O`: the inhibition in vivo at 25 mg/kg in assay [9] came to 63%. The inhibition amounted to 34% in [1] and 67% in assay [3]. Moreover, the inhibition in vivo at 5 mg/kg in [8] came out at 39%.

As for `CC(C)c1cc(/C=C/c2cccnc2)cc(C(C)C)c1O`, the inhibition in vivo at 25 mg/kg in [9] worked out at 17%. Also, the inhibition came out at 87% in assay [6] and 73% in [7].

On to `CC(C)(C)c1cc(/C=C/c2ccccc2)cc(C(C)(C)C)c1O`, for which the inhibition is 12% in assay [1], 14% in [3], 34% in assay [4] and 79% in [5]. Moreover, the inhibition in vivo at 50 mg/kg in [2] came out at 42%.

Consider `CC(C)(C)c1cc(/C=C/c2ccccn2)cc(C(C)(C)C)c1O`, for which the inhibition amounted to 88% in assay [6] and 34% in [7]. Besides, the inhibition in vivo at 50 mg/kg in assay [2] amounted to 74%. Besides, in assay [8], the inhibition in vivo at 5 mg/kg came out at 36%.

As for `Cc1ccc(/C=C/c2cc(C(C)(C)C)c(O)c(C(C)(C)C)c2)cc1`, the inhibition in assay [1] is 6%; in assay [3], 27%; in assay [4], 12%; in assay [5], 52%. In addition, the inhibition in vivo at 50 mg/kg in assay [2] worked out at 97%. In addition, in assay [8], the inhibition in vivo at 5 mg/kg worked out at 55%.

With `CC(C)(C)c1cc(/C=C/c2ccncc2)cc(C(C)(C)C)c1O`, the inhibition in assay [6] was 6%. In addition, the inhibition in vivo at 50 mg/kg in [2] amounted to 0%.

As to `CC(C)(C)c1cc(/C=C/c2ccc(Cl)c(Cl)c2)cc(C(C)(C)C)c1O`, the inhibition in assay [1] was 18%; in assay [3], 3%; in [4], -16%; in assay [5], -5%. In [2], the inhibition in vivo at 50 mg/kg is 10%.

`CC(C)(C)c1cc(/C=C/C(=O)c2ccsc2)cc(C(C)(C)C)c1O`: the inhibition is 53% in [1], 91% in [6], 56% in assay [4] and 80% in [5]. Moreover, the inhibition in vivo at 50 mg/kg in assay [2] was determined as 0%.

With `CC(C)(C)c1cc(C(=O)/C=C/c2cccs2)cc(C(C)(C)C)c1O`, the inhibition in assay [1] was determined as 10%; in [6], 59%; in [4], 72%; in [5], 83%. The inhibition in vivo at 50 mg/kg in assay [2] stood at 0%.

Regarding `CC(C)(C)c1cc(/C=C/c2ccc(F)cc2)cc(C(C)(C)C)c1O`, the inhibition in assay [1] was determined as 23%; in assay [3], 46%; in assay [4], 52%; in assay [5], 70%. The inhibition in vivo at 50 mg/kg in assay [2] was 58%.

As to `CC(C)(C)c1cc(C/C=C/c2cccs2)cc(C(C)(C)C)c1O`, the inhibition in assay [6] was found to be 49%; in assay [10] it was 7%.

For the compound `CCC(C)(C)c1cc(/C=C/c2cccnc2)cc(C(C)(C)CC)c1O`, the inhibition in vivo at 25 mg/kg in [9] amounted to 50%. Besides, the inhibition in [7] came out at 27%.

For `CC(C)(C)c1cc(/C=C/c2cccc(C(F)(F)F)c2)cc(C(C)(C)C)c1O`, the inhibition in assay [1] came to 19%; in assay [6], 22%; in [4], 9%; in [5], 18%. For the same compound, the inhibition in vivo at 50 mg/kg in assay [2] worked out at 0%.

In the case of `CC(C)(C)c1cc(C(=O)c2cccs2)cc(C(C)(C)C)c1O` [PRIFELONE], the inhibition in vivo at 25 mg/kg in assay [9] was 96%. Further, the inhibition came to 82% in [6] and 17% in [7]. Further, the inhibition in vivo at 5 mg/kg in [8] was 24%.

As for `CC(C)(C)c1cc(CCc2cccnc2)cc(C(C)(C)C)c1O`, the inhibition in vivo at 25 mg/kg in assay [9] was 3%. The inhibition in [6] turned out to be 63%; in assay [7], 13%.

Take `CC(C)(C)c1cc(/C=C/c2ccc(Cl)cc2)cc(C(C)(C)C)c1O`: the inhibition in assay [1] was determined as 6%; in assay [3] it was 16%; in assay [4], 31%; in [5], 66%. The inhibition in vivo at 50 mg/kg in [2] was determined as 42%.

`Cc1cc(/C=C/c2cccnc2)cc(C(C)(C)C)c1O`: the inhibition in vivo at 25 mg/kg in [9] stood at 22%. Further, the inhibition in assay [6] came out at 85%; in [7], 75%.

Take `Oc1ccc(/C=C/c2cccnc2)cc1`: the inhibition in [3] amounted to 41%; in [4], 28%; in assay [5] it was 5%.

Take `CC(C)(C)c1cc(/C=C/c2ccc[n+]([O-])c2)cc(C(C)(C)C)c1O`: the inhibition in vivo at 25 mg/kg in assay [9] worked out at 26%. Also, the inhibition was determined as 21% in assay [1], 59% in assay [3], 24% in assay [4] and 73% in assay [5].

Take `CCC(C)(C)c1cc(/C=C/c2cccs2)cc(C(C)(C)CC)c1O`: in [9], the inhibition in vivo at 25 mg/kg stood at 40%. The inhibition in [7] was determined as 10%.
